pIC50: −log10 of the molar value. “Also recorded” adds a separate entry of the source. Values belong to the compound of their own block, whether it stands above or below them.
What was measured:
[1] = test system: CL1-0 cells; experiment: Flow cytometry of fluorescence intensity; format: cell-based, human
In short: (§1)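 CL1-0 and MRC-5 cells were loaded with 1 µM carbazole dication for 5 h and exposed to 0, 0.5 or 1 mM lysosomotropic agent. Mean fluorescence was taken at 564–606 nm with 488 nm excitation and expressed as a ratio across treatments; three independent experiments.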

[2] = test system: primary human normal foreskin fibroblast cell line (BJ); experiment: Cytoplasmic microinjection; format: cell-based; details: BJ cells, 5 min after injection
In short: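 BJ primary foreskin fibroblasts were grown on glass coverslips in EMEM with 10% FBS. At 37°C, the cytoplasm was co-microinjected with 170 µM test compound and 2.5 mg ml−1 Texas Red 70-kDa dextran, which cannot cross nuclear pores. After 5 min incubation, cells were moved to fresh CO2-independent medium and imaged live.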

[3] = test system: MCF-7 cells; experiment: Subcellular localization by fluorescence microscopy; format: cell-based, human; details: drug-sensitive MCF-7, 5 µM BMVC
[4] = test system: MRC-5 cells; experiment: Subcellular localization by epi-fluorescence/confocal microscopy; format: cell-based, human
[5] = test system: normal and cancer cells; experiment: Low temperature; format: cell-based; details: incubation at 4°C, energy-dependent mechanisms inhibited
In short: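 Cells were precooled at 4°C for 1 h to block energy-dependent uptake, then incubated with 1 µM test compound for 1 h. Cells were co-stained for 10 min with 1 ng ml−1 Hoechst 33342 (membrane-permeant) or Hoechst 33258 (impermeant) as controls. Imaging was by epi-fluorescence microscopy.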

[6] = test system: MCF-7/ADR cells; experiment: Flow cytometry of relative fluorescence changes; format: cell-based, human; details: for relative fluorescence change upon verapamil: 50 µM verapamil (P-glycoprotein inhibition); for relative fluorescence change upon LeuLeuOMe: 0.5 mM LeuLeuOMe
[7] = test system: CL1-0 cells; experiment: Subcellular localization by epi-fluorescence/confocal microscopy; format: cell-based, human; details: for subcellular localization (nucleus versus mitochondria): CL1-0 human lung cancer cells, fluorescence microscopy
[8] = test system: MCF-7/ADR cells; experiment: Subcellular localization by fluorescence microscopy; format: cell-based, human
[9] = test system: MRC-5 cells; experiment: Flow cytometry of fluorescence intensity; format: cell-based, human; details: MRC-5, LeuLeuOMe treatment
In short: as §1

[10] = Lipophilicity, n-octanol/water partition; format: physicochemical
In short: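 Shake-flask method: n-octanol and water were premixed and left overnight. Test compound was added to the aqueous phase at 500 µM and mixed with an equal volume of n-octanol. Absorbance was measured in each phase, and log P was calculated as log[Ao/Aw].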

[11] = test system: MRC-5 cells; experiment: Lysosomal membrane permeabilization; format: cell-based, human
[12] = test system: CL1-0 cells; experiment: Lysosomal membrane permeabilization; format: cell-based, human
[13] = test system: normal cells; experiment: Effect of lysosomal pH-raising agents on nuclear fluorescence of BMVC; format: cell-based; details: agents raise internal pH of lysosomes
[14] = test system: MCF-7/ADR cells; experiment: Cytotoxicity of doxorubicin; format: cell-based; details: Homo sapiens, NCI/ADR-RES, read-out: cytotoxicity IC50

SMILES: C[n+]1ccc(C=Cc2ccc3[nH]c4ccc(C=Cc5cc[n+](C)cc5)cc4c3c2)cc1.[I-].[I-] [BMVC, 3,6-bis(1-methyl-4-vinylpyridinium) carbazole diiodide]
time-dependent fluorescent intensity ([1]; 1 µM BMVC, flow cytometry, CL1-0 compared with MRC-5): significantly higher in CL1-0 than in MRC-5 cells
BMVC fluorescence change after LeuLeuOMe ([1]; CL1-0, LeuLeuOMe treatment): small increase in BMVC fluorescence
localization after microinjection into the cytoplasm [2]: rapidly accumulated in the nuclei
subcellular localization [3]: released from the lysosomes and entered the nucleus
BMVC fluorescence localization after LeuLeuOMe ([4]; MRC-5, 5 µM BMVC 24 h then LeuLeuOMe 0.5 mM 1 h): can be detected in the nucleus
nuclear fluorescence in fixed and permeabilized cells ([4]; MRC-5 fixed and permeabilized (4% formaldehyde, 0.1% Triton X-100)): strong BMVC fluorescence similar to that in CL1-0 cells
lysosomal retention / co-localization with LysoTracker ([4]; MRC-5 normal lung cells, confocal microscopy): colocalized with LysoTracker red but not MitoTracker red
nuclear fluorescence ([4]; MRC-5 normal lung cells, fluorescence microscopy): no fluorescence was observed in the nuclei
fluorescence detected in cells at 4°C (uptake) [5]: not detected
relative fluorescence change upon verapamil [6]: without affecting BMVC fluorescence
relative fluorescence change upon LeuLeuOMe [6]: more than tenfold
lysosomal retention / co-localization with LysoTracker ([7]; CL1-0 cancer cells, confocal microscopy): partially colocalized with MitoTracker red, but not LysoTracker red
subcellular localization (nucleus versus mitochondria) [7]: strong fluorescent signal was observed in the nuclei; also recorded: localize to the nuclei to a greater extent than the mitochondria
fluorescent signal in cancer cell nuclei upon DNase treatment ([7]; fixed CL1-0 cells, DNase): dramatically reduced
fluorescent signal in cancer cell nuclei upon RNase treatment ([7]; fixed CL1-0 cells, RNase): moderately reduced
nuclear fluorescence upon LeuLeuOMe treatment ([8]; MCF-7/ADR, LeuLeuOMe, confocal microscopy): increased nuclear BMVC fluorescence
subcellular localization / lysosomal retention ([8]; drug-resistant MCF-7/ADR): localized to the lysosomes; also recorded: retained in the lysosomes
BMVC fluorescence intensity change after LeuLeuOMe [9]: increase in the fluorescence intensity

lipophilicity (log P), in words [10]: lower lipophilicity
SMILES: C[n+]1ccc(/C=C/c2ccc3c(c2)c2cc(/C=C/c4cc[n+](C)cc4)ccc2n3CCOCCOCCOCC[N+]2(C)CCCCC2)cc1.[I-].[I-].[I-] [BMVC-8C3O]
subcellular localization (nucleus versus mitochondria) [7]: localized to both the nucleus and the mitochondria

SMILES: CN1CCN(c2ccc3[nH]c(-c4ccc5[nH]c(-c6ccc(O)cc6)nc5c4)nc3c2)CC1 [Hoechst 33258]
fluorescence detected in cells at 4°C (uptake) [5]: not detected

SMILES: CCOc1ccc(-c2nc3ccc(-c4nc5ccc(N6CCN(C)CC6)cc5[nH]4)cc3[nH]2)cc1 [Hoechst 33342]
fluorescence detected in cells at 4°C (uptake) [5]: readily detected in the cells

SMILES: COC(=O)[C@H](CC(C)C)NC(=O)[C@@H](N)CC(C)C [LeuLeuOMe, L-leucyl-L-leucine methyl ester]
lysosomal membrane permeabilization [11]: increases lysosomal membrane permeabilization
lysosomal membrane permeabilization [12]: increases lysosomal membrane permeabilization

SMILES: Cl.N [NH4Cl, ammonium chloride]
effect on nuclear fluorescence of BMVC [13]: increased nuclear fluorescence of BMVC

SMILES: CCN(CC)CCCC(C)Nc1ccnc2cc(Cl)ccc12 (centres unmarked) [chloroquine]
effect on nuclear fluorescence of BMVC [13]: increased nuclear fluorescence of BMVC

SMILES: COc1cccc2c1C(=O)c1c(O)c3c(c(O)c1C2=O)C[C@@](O)(C(=O)CO)C[C@@H]3O[C@H]1C[C@H](N)[C@H](O)[C@H](C)O1 [doxorubicin, reference compound]
pIC50 [14]: ≤ 4.70
relative fluorescence change upon verapamil [6]: increased twofold
relative fluorescence change upon LeuLeuOMe [6]: no difference in doxorubicin fluorescence

Source: paper PMC3915044 (Integrative biology : quantitative biosciences from nano to …, 2013)
